Data set [1] in a line: Intrinsic clearance in human liver microsomes. The data set is classed as ADME, Microsome. To be noted: read-out: CLH.
Data set [2] in a line: Solubility of the compound at pH 7. Format: physicochemical. To be noted: buffer.
The nature of data set [3]: Intrinsic clearance in rat liver microsomes. Format: ADME, Microsome. To be noted: read-out: CLH.
Data set [4] is described as follows: Clearance in rat at 5 mg/kg, iv. The data set is classed as ADME, organism-based. The arrangement: dose 5 mg/kg, route intravenous. To be noted: in vivo. Put shortly:
(§1)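 Female CD rats received 5 mg/kg IV (20 mg/kg PO arm). Female CD1 mice received 5 mg/kg IV (10 mg/kg PO arm). Male and female beagles and male cynomolgus monkeys each received 1 mg/kg IV (2 mg/kg PO arm). Clearance and half-life were derived from plasma concentration–time profiles after the IV dose.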

The nature of data set [5]: Oral bioavailability in rat at 20 mg/kg. The data set is classed as ADME, organism-based. To be noted: in vivo. The method in brief: (§2)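 Rat PK used a 5 mg/kg intravenous dose and a 20 mg/kg oral dose.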
Data set [6] in a line: AUC in rat at 20 mg/kg, po. The arrangement: dose 20 mg/kg, route oral. The data set is classed as ADME, organism-based. To be noted: plasma. Put shortly:
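Female CD rats were dosed orally at 20 mg/kg, with a separate 5 mg/kg IV arm. Exposure (AUC) was taken from the plasma profile after the oral dose.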

A short description of data set [7]: Volume of distribution at steady state in rat at 5 mg/kg, iv. The data set is classed as ADME, organism-based. The arrangement: dose 5 mg/kg, route intravenous. To be noted: in vivo, read-out: Vdss. The method in brief: as §2
Data set [8] is described as follows: Aqueous solubility of the compound. Format: physicochemical.
Data set [9] is described as follows: Apparent permeability from basal to apical side of human Caco2 cells. To be noted: Caco-2. Format: ADME, cell-based.
Data set [10] is described as follows: Apparent permeability from apical to basal side of human Caco2 cells. Format: ADME, cell-based. To be noted: Caco-2.
Data set [11] in a line: Drug uptake in tumor in nu/nu mouse xenografted with human A2780 cells at 60 mg/kg, po. The data set is classed as ADME, organism-based, Neoplasm. The arrangement: dose 60 mg/kg, route oral. To be noted: in vivo, read-out: Drug uptake. The method in brief: (§3)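 A2780 tumor-bearing mice received a single oral dose. Tumors and plasma were sampled at 10 h. Tumor pAKT Ser473 was assessed for target modulation, and compound concentrations were measured in plasma and tumor.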

The nature of data set [12]: Clearance in beagle dog at 1 mg/kg, iv. To be noted: in vivo. Also noted: dose 1 mg/kg, route intravenous. The data set is classed as ADME, organism-based, Canis lupus familiaris. The method in brief:
as §1

Data set [13] can be described thus: Volume of distribution at steady state in CD rat at 5 mg/kg, iv. The data set is classed as ADME, organism-based. The arrangement: dose 5 mg/kg, route intravenous. To be noted: in vivo, read-out: Vdss. Put shortly:
(§4)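 Female CD rats were dosed at 5 mg/kg IV and 20 mg/kg PO.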

The nature of data set [14]: Oral bioavailability in CD rat at 20 mg/kg. The data set is classed as ADME, organism-based. To be noted: in vivo. The method in brief:
as §4

Data set [15] in a line: Clearance in CD1 mouse at 5 mg/kg, iv. The data set is classed as ADME, organism-based. Also noted: dose 5 mg/kg, route intravenous. To be noted: in vivo. Put shortly:
as §1

The nature of data set [16]: Volume of distribution at steady state in beagle dog at 1 mg/kg, iv. Format: ADME, organism-based, Canis lupus familiaris. Also noted: dose 1 mg/kg, route intravenous. To be noted: in vivo, read-out: Vdss. Put shortly: (§5)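 Male and female beagle dogs were dosed at 1 mg/kg IV and 2 mg/kg PO.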
Data set [17] can be described thus: Clearance in CD rat at 5 mg/kg, iv. The data set is classed as ADME, organism-based. The arrangement: dose 5 mg/kg, route intravenous. To be noted: in vivo. The method in brief:
as §1

Data set [18] can be described thus: Volume of distribution at steady state in CD1 mouse at 5 mg/kg, iv. Format: ADME, organism-based. The arrangement: dose 5 mg/kg, route intravenous. To be noted: in vivo, read-out: Vdss. Put shortly:
(§6)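 Female CD1 mice were dosed at 5 mg/kg IV and 10 mg/kg PO.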

Data set [19] can be described thus: Half life in beagle dog at 1 mg/kg, iv. The data set is classed as ADME, organism-based, Canis lupus familiaris. Also noted: dose 1 mg/kg, route intravenous. To be noted: in vivo. Put shortly:
as §1

Data set [20] can be described thus: Volume of distribution at steady state in cynomolgus monkey at 1 mg/kg, iv. To be noted: in vivo, read-out: Vdss. The data set is classed as ADME, organism-based, Macaca fascicularis. The arrangement: dose 1 mg/kg, route intravenous. Put shortly: (§7)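 Male cynomolgus monkeys were dosed at 1 mg/kg IV and 2 mg/kg PO.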
Data set [21] is described as follows: Drug uptake in tumor in nu/nu mouse xenografted with human A2780 cells at 100 mg/kg, po. Also noted: dose 100 mg/kg, route oral. To be noted: in vivo, read-out: Drug uptake. Format: ADME, organism-based, Neoplasm. Put shortly:
as §3

Data set [22] can be described thus: Oral bioavailability in CD1 mouse at 10 mg/kg. Format: ADME, organism-based. To be noted: in vivo. Put shortly:
as §6

A short description of data set [23]: Half life in CD rat at 5 mg/kg, iv. Format: ADME, organism-based. The arrangement: dose 5 mg/kg, route intravenous. To be noted: in vivo. The method in brief:
as §1

A short description of data set [24]: Half life in CD1 mouse at 5 mg/kg, iv. To be noted: in vivo. Also noted: dose 5 mg/kg, route intravenous. The data set is classed as ADME, organism-based. Put shortly: as §1
Data set [25] is described as follows: Dissociation constant, pKa of the compound. Format: physicochemical.
Data set [26] in a line: Half life in cynomolgus monkey at 1 mg/kg, iv. Also noted: dose 1 mg/kg, route intravenous. To be noted: in vivo. Format: ADME, organism-based, Macaca fascicularis. The method in brief:
as §1

Data set [27] relates to Plasma. Description: Plasma concentration in nu/nu mouse xenografted with human A2780 cells at 60 mg/kg, po. Format: ADME, organism-based. The arrangement: dose 60 mg/kg, route oral. To be noted: in vivo. The method in brief: (§8)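 A2780 tumor-bearing mice were given oral doses (3, 10, 60 and 100 mg/kg were examined). Tumor AKT Ser473 phosphorylation and plasma exposure were measured, with the 10 h time point sampled.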

Data set [28] in a line: Oral bioavailability in beagle dog at 2 mg/kg. Format: ADME, organism-based, Canis lupus familiaris. To be noted: in vivo. Put shortly: as §5
Data set [29] in a line: Lipophilicity, log D at pH 7.4. The data set is classed as physicochemical. To be noted: buffer.
For data set [30], the system named is Plasma. Put plainly: Plasma concentration in nu/nu mouse xenografted with human A2780 cells at 100 mg/kg, po. Format: ADME, organism-based. The arrangement: dose 100 mg/kg, route oral. To be noted: in vivo. Put shortly: as §8
The nature of data set [31]: Clearance in cynomolgus monkey at 1 mg/kg, iv. The data set is classed as ADME, organism-based, Macaca fascicularis. Also noted: dose 1 mg/kg, route intravenous. To be noted: in vivo. The method in brief: as §1
The nature of data set [32]: Oral bioavailability in cynomolgus monkey at 2 mg/kg. Format: ADME, organism-based, Macaca fascicularis. To be noted: in vivo. Put shortly:
as §7

Data set [33] can be described thus: Oral bioavailability in rat at 10 mg/kg. To be noted: in vivo. Format: ADME, organism-based. The method in brief: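 Rat PK used a 5 mg/kg intravenous dose and a 10 mg/kg oral dose.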
The nature of data set [34]: AUC in rat at 10 mg/kg, po. The data set is classed as ADME, organism-based. Also noted: dose 10 mg/kg, route oral. To be noted: plasma.

Molecules are shown by their SMILES. ≈ marks a conversion by molar mass, not a printed value.

In the case of `Nc1ncc(-c2cc(N3CCOCC3)nc(N3CCOCC3)n2)cn1`, the microsomal CLint in data set [1] and in data set [3] was not above 9 µL/min/mg in each case. For the same molecule, the concentration in solution in data set [2] (solubility) came to 25 µM (≈ 8.58 µg/mL).

Regarding `Nc1cc(Cl)c(-c2cc(N3CCOCC3)nc(N3CCOCC3)n2)cn1`, in data set [4], the clearance is 22 mL/min/kg. Further, the bioavailability in [5] is 69%. The microsomal CLint in data set [1] and in [3] was not above 9 µL/min/mg each time. In data set [6], this molecule came in with an exposure (AUC) of 29 µM·h. In addition, the Vd in [7] stood at 1.11 L/kg. The same molecule showed a solubility in data set [2] of 45 µM (≈ 17 µg/mL).

On to `Nc1cc(C(F)(F)F)c(-c2cc(Nc3cnc4ccccc4c3)nc(N3CCOCC3)n2)cn1`, for which the clearance in data set [4] was found to be 8 mL/min/kg. Moreover, the concentration in solution in [8] (solubility) came to 0.3 µg/mL (≈ 0.642 µM). Moreover, the Papp B→A in data set [9] is 2.15 ×10⁻⁶ cm/s. Further, the Papp A→B in data set [10] was 1.56 ×10⁻⁶ cm/s. The same molecule registered an AUC in data set [6] of 114 µM·h. The Vd in [7] was determined as 2.6 L/kg.

`Nc1ncc(-c2cc(N3CCOCC3)nc(N3CCOCC3)n2)c(=O)[nH]1` had a clearance in [4] of 24 mL/min/kg. The molecule further registered a bioavailability in data set [5] of 56%. Also, the microsomal CLint in data set [1] and in data set [3] was not above 9 µL/min/mg each time. Also, the area under the curve (AUC) in [6] came to 24 µM·h. Moreover, the Vd in data set [7] is 2.8 L/kg. Also, the solubility in data set [2] came out at 22 µM (≈ 7.91 µg/mL).

With `N#Cc1cc(N)ncc1-c1cc(N2CCOCC2)nc(N2CCOCC2)n1`, in [4], the clearance turned out to be 11 mL/min/kg. Also, in data set [5], the bioavailability is 98%. The microsomal CLint in [1] and in data set [3] was not above 9 µL/min/mg each time. Moreover, in [6], the exposure (AUC) came out at 86 µM·h. Besides, in data set [7], the Vd turned out to be 1.6 L/kg. Further, the concentration in solution in [2] (solubility) came to 11 µM (≈ 4.04 µg/mL).

In data set [4], `Nc1ncc(-c2cc(N3CCOCC3)nc(N3CCOCC3)n2)c(C(F)(F)F)n1` came in with a clearance of 11 mL/min/kg. Moreover, the bioavailability in [5] worked out at 83%. Further, the microsomal CLint in data set [1] and in data set [3] was not above 9 µL/min/mg each time. Besides, the area under the curve (AUC) in [6] was 62 µM·h. The Vd in data set [7] is 2.1 L/kg. The amount in solution in [2] (solubility) came to 61 µM (≈ 25.1 µg/mL).

In turn, `Nc1ncc(-c2cc(Nc3cnc4ccccc4c3)nc(N3CCOCC3)n2)c(C(F)(F)F)n1` showed a clearance in [4] of 11 mL/min/kg. Besides, the AUC in [6] is 26 µM·h. Also, in data set [7], the Vd was found to be 2.8 L/kg.

`Nc1cc(C(F)(F)F)c(-c2cc(N3CCOCC3)nc(N3CCOCC3)n2)cn1` [BUPARLISIB]: the clearance in [4] amounted to 3 mL/min/kg; in [12] it was 7.3 mL/min/kg; in [15], 11 mL/min/kg; in data set [17], 3 mL/min/kg; in data set [31] it was 13 mL/min/kg. In addition, the concentration in [11], in data set [21], in data set [27] and in data set [30] was 2000 nM in each case. Further, the Vd is 3.1 L/kg in [13]; 3.1 L/kg in data set [16]; 1.4 L/kg in data set [18]; 3.1 L/kg in data set [20]; 3.1 L/kg in data set [7]. Moreover, the bioavailability in data set [14] was 50%; in [5], 50%; in data set [22], 71%; in data set [28] it was more than 100%; in data set [32], 44%. Further, the half-life is 6.6 h in data set [19], 11 h in data set [23], 1.6 h in data set [24] and 3.6 h in data set [26]. In addition, the pKa in data set [25] is 5.1. For the same molecule, the microsomal CLint in data set [1] and in data set [3] was not above 9 µL/min/mg in each case. For the same molecule, in data set [6], the AUC worked out at 178 µM·h. Also, the concentration in solution in data set [2] (solubility) was 132 µM (≈ 54.2 µg/mL). The molecule further gave a log distribution coefficient (logD) in data set [29] of 2.9.

In [4], `Nc1ncc(-c2cc(N3CCOCC3)nc(N3CCOCC3)n2)c(N)n1` displayed a clearance of 9 mL/min/kg. Also, the bioavailability in data set [33] is 68%. This molecule also yielded an area under the curve (AUC) in [34] of 64 µM·h. Also, the microsomal CLint in [1] and in data set [3] was not above 9 µL/min/mg in each case. Moreover, the Vd in data set [7] came out at 4.5 L/kg. In [2], this molecule had a solubility of 8 µM (≈ 2.87 µg/mL).

For `Nc1ncc(-c2cc(Nc3cnc4ccccc4c3)nc(N3CCOCC3)n2)cn1`, the AUC in data set [6] was 7 µM·h.

Values taken from ChEMBL document CHEMBL2016472, “Identification of NVP-BKM120 as a Potent, Selective, Orally Bioavailable Class I PI3 Kinase Inhibitor for Treating Cancer” (ACS Med Chem Lett, 2011).
